Results published in ChEMBL document CHEMBL4396869, “Design and Synthesis of Selective Phosphodiesterase 4D (PDE4D) Allosteric Inhibitors for the Treatment of Fragile X Syndrome and Other Brain Disorders” (J Med Chem, 2019).
Converted amounts (≈) assume the structure as drawn. Values belong to the molecule of their own block, whether it stands above or below them. The source made the active and inactive calls. The rule behind the calls is not given here.

What was measured:
[1] = Drug level in human hepatocytes treated with 2-(4-((2-(3-Chlorophenyl)-6-ethylpyrimidin-4-yl)methyl)phenyl)acetamide assessed as metabolite formation measured after 4 hrs by LC-UV/MS/MS analysis; type: ADME, cell-based, Hepatocyte
Procedure, shortened: (§1)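 Metabolite identification: cryopreserved hepatocytes from male Wistar rat or human, 0.5×10^6 cells/mL in suspension, incubated 4 h at 37 °C; incubation medium analysed by LC-UV/MS/MS.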

[2] = Drug level in Wistar rat hepatocytes treated with 2-(4-((2-(3-Chlorophenyl)-6-ethylpyrimidin-4-yl)methyl)phenyl)acetamide assessed as metabolite formation measured after 4 hrs by LC-UV/MS/MS analysis; type: ADME, cell-based, Hepatocyte; procedure, shortened: as §1
[3] = target: 3',5'-cyclic-AMP phosphodiesterase 4B (Homo sapiens, UniProt Q07343, S133D); assay: (§2) Inhibition of recombinant human His6-tagged PDE4B1 UCR1 S133D mutant expressed in baculovirus infected Sf9 insect cells using cAMP as substrate preincubated for 5 to 10 mins followed by substrate addition and measured for 10 mins by yeast myokinase/pyruvate kinase/lactate dehydrogenase-coupled fluorescence assay
[4] = Permeability across basal to apical side in MDCK-MDR1 cells; type: ADME, cell-based, Canis lupus familiaris; conditions: dog
Procedure, shortened: (§3)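 Cellular permeability in MDCK-MDR1 cells, apical-to-basal and basal-to-apical, run by a contract lab using standard protocols. Efflux ratio taken as B-A/A-B.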

[5] = Protein binding in mouse plasma; type: ADME, cell-free; conditions: read-out: PPB
[6] = Solubility of the compound in FaSSIF; type: physicochemical; conditions: simulated gi fluid
Procedure, shortened: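 Kinetic solubility measured in fasted state simulated intestinal fluid (FaSSIF), run by a contract lab using standard protocols.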

[7] = Protein binding in rat plasma; type: ADME, cell-free; conditions: read-out: PPB
Cytochrome P450 2C19 = Cytochrome P450 2C19 (Homo sapiens, UniProt P33261); assay: Inhibition of […] (unknown origin) by fluorescence-based assay; type: ADME
Procedure, shortened: (§4)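 CYP inhibition run with a fluorescent substrate by a contract laboratory under standard protocols; IC50 reported.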

Cytochrome P450 2C9 = Cytochrome P450 2C9 (Homo sapiens, UniProt P11712); assay: Inhibition of CYP2C9 (unknown origin) by fluorescence-based assay; type: ADME; procedure, shortened: as §4
[8] = Oral bioavailability in mouse; type: ADME, organism-based; conditions: in vivo
[9] = Stability in mouse liver microsomes assessed as parent compound remaining at 1 uM measured after 30 mins by LC-MS/MS analysis; type: ADME, Microsome; conditions: read-out: Stability
Procedure, shortened: (§5)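 Liver microsome stability run by a contract lab using standard protocols. Parent compound remaining measured after 30 min incubation.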

[10] = as §2, with “PDE4D7” for “PDE4B1”, “S129D” for “S133D”
[11] = Stability in human liver microsomes assessed as parent compound remaining at 1 uM measured after 30 mins by LC-MS/MS analysis; type: ADME, Microsome; conditions: read-out: Stability; procedure, shortened: as §5
[12] = Stability in rat liver microsomes assessed as parent compound remaining at 1 uM measured after 30 mins by LC-MS/MS analysis; type: ADME, Microsome; conditions: read-out: Stability; procedure, shortened: as §5
Mus musculus [13] = assay: Induction of emesis in ICR mouse assessed as reduction in ketamine/xylazine-induced duration of anesthesia at 10 to 30 mg/kg, po pretreated for 30 mins followed by ketamine/xylazine addition; type: organism-based; conditions: in vivo
Procedure, shortened: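 Male ICR mice, 25–30 g. Test agents given by oral gavage in 5% DMSO, 5% Solutol in PBS, or rolipram IP; ketamine (80 mg/kg) plus xylazine (10 mg/kg) IP given 30 min after PO or 15 min after IP dosing. Endpoint: time from loss to return of righting reflex.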

[14] = Half life in po dosed mouse plasma; type: ADME, organism-based; conditions: in vivo
Homo sapiens [15] = organism: Homo sapiens; assay: Selectivity ratio of IC50 for recombinant human wild-type His6-tagged PDE4D7 UCR1 domain (S129 residues) expressed in baculovirus infected Sf9 insect cells to IC50 for recombinant human His6-tagged PDE4D7 UCR1 S129D mutant expressed in baculovirus infected Sf9 insect cells
[16] = Permeability across apical to basal side in MDCK-MDR1 cells; type: ADME, cell-based, Canis lupus familiaris; conditions: dog; procedure, shortened: as §3
Mus musculus [17] = assay: Memory enhancement effect in ICR mouse assessed as improvement in novel object discrimination at 1 to 3 mg/kg, po administered via gavage measured for 5 mins by open field test; type: functional, organism-based
Procedure, shortened: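 Male ICR mice (25–30 g), dosed by oral gavage in 5% DMSO, 5% Solutol in PBS. Three phases in an open field box: 10 min habituation on day 1, 5 min training with identical objects on day 2, 5 min test with familiar and novel objects on day 3 (24 h delay). Exploration times recorded; discrimination index d2 = (b − a)/(a + b).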

[18] = Ratio of AUC in po dosed mouse brain to plasma; type: ADME, organism-based
Procedure, shortened: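 Mice were dosed orally in 5% DMSO, 5% Solutol, 90% PBS. Drug exposure was measured in plasma and brain, and the ratio was taken from brain AUC over plasma AUC.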

Cytochrome P450 3A4 = Cytochrome P450 3A4 (Homo sapiens, UniProt P08684); assay: Inhibition of CYP3A4 (unknown origin) by fluorescence-based assay; type: ADME; procedure, shortened: as §4
[19] = Stability in Wistar rat hepatocytes assessed as parent compound remaining measured after 4 hrs by LC-UV/MS/MS analysis; type: ADME, cell-based, Hepatocyte; conditions: read-out: Stability
Procedure, shortened: (§6)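 Metabolite identification run with cryopreserved hepatocytes from male Wistar rats and from humans, 0.5×10^6 cells/mL in suspension, incubated 4 h at 37 °C. Incubation medium analysed by LC-UV/MS/MS.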

[20] = (§7) Inhibition of recombinant human His6-tagged PDE4D7 UCR1 S129D mutant expressed in baculovirus infected Sf9 insect cells using cAMP as substrate preincubated for 5 to 10 mins followed by substrate addition and measured for 10 mins in presence of BSA by yeast myokinase/pyruvate kinase/lactate dehydrogenase-coupled fluorescence assay
Cytochrome P450 2D6 = Cytochrome P450 2D6 (Homo sapiens, UniProt P10635); assay: Inhibition of CYP2D6 (unknown origin) by fluorescence-based assay; type: ADME; procedure, shortened: as §4
[21] = Half life in po dosed mouse brain; type: ADME, organism-based; conditions: in vivo
[22] = Protein binding in human plasma; type: ADME, cell-free; conditions: read-out: PPB
[23] = as §7, with “human wild-type” for “human”, “domain (S129 residues)” for “S129D mutant”, “mins” for “mins in presence of BSA”
[24] = Aqueous kinetic solubility of the compound at pH 7 at 100 uM measured after 1 hr; type: physicochemical; conditions: buffer, pH 7, 1 h
[25] = Protein binding in dog plasma; type: ADME, cell-free, Canis lupus familiaris; conditions: read-out: PPB
[26] = Stability in human hepatocytes assessed as parent compound remaining measured after 4 hrs by LC-UV/MS/MS analysis; type: ADME, cell-based, Hepatocyte; conditions: read-out: Stability; procedure, shortened: as §6
[27] = Therapeutic index, ratio of compound effect for induction of emesis in ICR mouse assessed as reduction in ketamine/xylazine-induced duration of anesthesia at 10 to 30 mg/kg, po to compound effect for memory enhancement effect in ICR mouse assessed as improvement in novel object discrimination at 1 to 3 mg/kg, po; type: toxicity, organism-based; conditions: in vivo
Procedure, shortened: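 Male ICR mice (25–30 g) were gavaged with compound in 5% DMSO, 5% Solutol in PBS. Object recognition ran as 10 min habituation on day 1, 5 min training on day 2 and 5 min testing on day 3, scored as d2 = (b−a)/(a+b). Thirty minutes after an oral dose, ketamine 80 mg/kg plus xylazine 10 mg/kg was given IP, and anesthesia duration was timed from loss to return of the righting reflex. The index compares effective doses in the two tests.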

[28] = Efflux ratio of permeability across basal to apical side over apical to basal side in MDCK-MDR1 cells; type: ADME, cell-based, Canis lupus familiaris; conditions: dog
[29] = Stability in monkey liver microsomes assessed as parent compound remaining at 1 uM measured after 30 mins by LC-MS/MS analysis; type: ADME, Macaca mulatta, Microsome; conditions: rhesus monkey, read-out: Stability; procedure, shortened: as §5
Homo sapiens [30] = organism: Homo sapiens; assay: Selectivity ratio of IC50 for recombinant human His6-tagged PDE4B1 UCR1 S133D mutant expressed in baculovirus infected Sf9 insect cells to IC50 for recombinant human His6-tagged PDE4D7 UCR1 S129D mutant expressed in baculovirus infected Sf9 insect cells
[31] = Stability in dog liver microsomes assessed as parent compound remaining at 1 uM measured after 30 mins by LC-MS/MS analysis; type: ADME, Canis lupus familiaris, Microsome; conditions: read-out: Stability; procedure, shortened: as §5

Sequence of Cytochrome P450 2C9 (P11712 whole entry): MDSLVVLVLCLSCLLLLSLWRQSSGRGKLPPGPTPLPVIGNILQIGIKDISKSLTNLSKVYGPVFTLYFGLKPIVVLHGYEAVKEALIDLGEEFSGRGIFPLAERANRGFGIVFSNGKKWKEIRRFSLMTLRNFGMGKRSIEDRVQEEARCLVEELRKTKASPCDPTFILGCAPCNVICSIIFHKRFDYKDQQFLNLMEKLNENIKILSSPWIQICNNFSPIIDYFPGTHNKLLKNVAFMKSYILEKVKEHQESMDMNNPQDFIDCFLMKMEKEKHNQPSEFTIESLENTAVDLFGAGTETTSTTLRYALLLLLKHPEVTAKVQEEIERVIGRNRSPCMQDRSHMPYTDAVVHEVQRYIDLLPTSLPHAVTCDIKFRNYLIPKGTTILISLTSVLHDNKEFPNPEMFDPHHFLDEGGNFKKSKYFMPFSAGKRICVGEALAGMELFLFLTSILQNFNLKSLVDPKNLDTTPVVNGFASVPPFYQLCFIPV
Sequence of Cytochrome P450 3A4 (P08684 whole entry): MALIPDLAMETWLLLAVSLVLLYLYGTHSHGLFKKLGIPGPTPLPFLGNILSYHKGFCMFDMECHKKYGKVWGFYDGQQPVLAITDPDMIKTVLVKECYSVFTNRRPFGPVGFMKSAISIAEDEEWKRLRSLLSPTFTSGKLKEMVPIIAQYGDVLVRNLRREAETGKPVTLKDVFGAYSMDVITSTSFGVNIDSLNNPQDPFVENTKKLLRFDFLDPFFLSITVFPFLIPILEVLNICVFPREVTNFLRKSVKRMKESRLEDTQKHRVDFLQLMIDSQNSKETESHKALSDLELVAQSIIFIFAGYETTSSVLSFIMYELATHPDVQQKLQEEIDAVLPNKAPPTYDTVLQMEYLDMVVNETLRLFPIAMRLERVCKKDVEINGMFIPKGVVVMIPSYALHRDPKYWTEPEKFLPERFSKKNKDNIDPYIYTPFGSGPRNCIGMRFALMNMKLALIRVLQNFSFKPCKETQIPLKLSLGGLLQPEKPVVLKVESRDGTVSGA
Sequence of Cytochrome P450 2D6 (P10635 whole entry): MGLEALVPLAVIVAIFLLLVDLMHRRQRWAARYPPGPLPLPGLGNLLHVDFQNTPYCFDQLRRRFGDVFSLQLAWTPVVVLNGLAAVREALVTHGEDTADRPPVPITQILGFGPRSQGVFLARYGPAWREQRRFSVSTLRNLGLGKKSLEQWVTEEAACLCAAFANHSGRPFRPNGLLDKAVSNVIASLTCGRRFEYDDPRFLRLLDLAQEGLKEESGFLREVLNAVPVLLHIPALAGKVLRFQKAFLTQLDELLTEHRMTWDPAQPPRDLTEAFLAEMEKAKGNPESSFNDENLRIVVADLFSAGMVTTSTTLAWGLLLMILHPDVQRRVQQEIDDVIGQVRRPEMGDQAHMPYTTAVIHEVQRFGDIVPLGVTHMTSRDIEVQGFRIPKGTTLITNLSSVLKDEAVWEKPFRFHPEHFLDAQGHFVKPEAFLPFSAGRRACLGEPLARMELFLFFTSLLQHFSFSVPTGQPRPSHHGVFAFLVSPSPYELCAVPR
Sequence of 3',5'-cyclic-AMP phosphodiesterase 4B (Q07343 whole entry S133D): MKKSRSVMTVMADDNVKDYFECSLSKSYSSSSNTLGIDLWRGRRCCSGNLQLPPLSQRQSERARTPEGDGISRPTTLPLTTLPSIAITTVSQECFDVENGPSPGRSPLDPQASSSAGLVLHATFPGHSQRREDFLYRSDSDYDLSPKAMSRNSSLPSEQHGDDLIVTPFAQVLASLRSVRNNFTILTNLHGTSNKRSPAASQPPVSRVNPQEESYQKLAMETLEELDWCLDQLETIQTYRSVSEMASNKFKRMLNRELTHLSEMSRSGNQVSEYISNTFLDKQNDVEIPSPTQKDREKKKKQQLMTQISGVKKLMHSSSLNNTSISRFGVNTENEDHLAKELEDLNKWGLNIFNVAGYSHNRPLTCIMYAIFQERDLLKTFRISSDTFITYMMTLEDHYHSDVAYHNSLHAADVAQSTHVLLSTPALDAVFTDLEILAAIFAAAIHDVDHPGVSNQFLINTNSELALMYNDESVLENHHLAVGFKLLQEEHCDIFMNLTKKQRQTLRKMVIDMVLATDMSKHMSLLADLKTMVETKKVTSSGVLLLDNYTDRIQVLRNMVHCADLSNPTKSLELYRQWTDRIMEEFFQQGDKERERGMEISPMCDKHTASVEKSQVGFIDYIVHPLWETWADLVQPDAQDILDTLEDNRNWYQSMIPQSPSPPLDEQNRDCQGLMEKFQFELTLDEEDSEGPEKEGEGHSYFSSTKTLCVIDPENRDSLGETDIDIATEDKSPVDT
Sequence of Cytochrome P450 2C19 (P33261 whole entry): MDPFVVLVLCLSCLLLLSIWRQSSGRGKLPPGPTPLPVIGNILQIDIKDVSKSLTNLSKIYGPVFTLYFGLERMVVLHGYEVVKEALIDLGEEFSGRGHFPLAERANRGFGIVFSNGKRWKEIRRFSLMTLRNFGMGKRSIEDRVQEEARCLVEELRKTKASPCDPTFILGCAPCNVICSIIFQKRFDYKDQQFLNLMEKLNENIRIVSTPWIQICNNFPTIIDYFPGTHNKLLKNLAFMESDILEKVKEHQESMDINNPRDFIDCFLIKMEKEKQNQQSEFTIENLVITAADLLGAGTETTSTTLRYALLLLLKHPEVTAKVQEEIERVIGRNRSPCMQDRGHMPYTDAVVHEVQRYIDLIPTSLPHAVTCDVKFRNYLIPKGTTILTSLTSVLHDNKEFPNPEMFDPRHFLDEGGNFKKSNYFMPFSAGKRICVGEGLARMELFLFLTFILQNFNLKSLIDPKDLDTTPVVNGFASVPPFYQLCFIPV

Drug metabolism [1]: Metabolite_Detected
Drug metabolism [2]: Metabolite_Detected
Structure (SMILES): CCc1cc(Cc2ccc(CC(=O)O)cc2)nc(-c2cccc(Cl)c2)n1

Structure (SMILES): CCc1cc(Cc2ccc(CC(N)=O)cc2)nc(-c2cccc(Cl)c2)n1
IC50 [3]: 0.225 µM
permeability [4]: 22 ×10⁻⁶ cm/s
fraction unbound [5]: 0.002 to 0.005
solubility [6]: 100 µM (≈ 36.6 µg/mL)
fraction unbound [7]: 0.002 to 0.005
IC50 (Cytochrome P450 2C19): 29 µM
IC50 (Cytochrome P450 2C9): > 100 µM
bioavailability [8]: 53%
remaining at 0.5 h, 1 µM [9]: 54 to 90%
IC50 [10]: 0.0017 µM
remaining at 0.5 h, 1 µM [11]: 54 to 90%
remaining at 0.5 h, 1 µM [12]: 54 to 90%
Activity (Mus musculus [13]): Toxic
t1/2 [14]: 27.6 min
Ratio IC50 (Homo sapiens [15]): 184
permeability [16]: 24.1 ×10⁻⁶ cm/s
Activity (Mus musculus [17]): Active
Ratio AUC [18]: 2.7
IC50 (Cytochrome P450 3A4): 5.9 µM
remaining at 4 h [19]: 66.8%
inhibition [20]: Active
IC50 (Cytochrome P450 2D6): > 100 µM
t1/2 [21]: 26.4 min
fraction unbound [22]: 0.002 to 0.005
IC50 [23]: 0.313 µM
Kinetic_solubility [24]: < 1.6 µM
fraction unbound [25]: 0.002 to 0.005
remaining at 4 h [26]: 93.2%
selectivity ratio [27]: 10
Ratio [28]: 0.9
remaining at 0.5 h, 1 µM [29]: 54 to 90%
Ratio IC50 (Homo sapiens [30]): 132
remaining at 0.5 h, 1 µM [31]: 54 to 90%
